ChEMBL document CHEMBL4732082, “Development of novel benzimidazole-derived neddylation inhibitors for suppressing tumor growth invitro and invivo” (Eur J Med Chem, 2021)

Legend:
[1] = test system: A549; test: Antiproliferative activity against human A549 cells assessed as inhibition of cell proliferation at 100 uM incubated for 48 hrs by CCK-8 assay relative to control; type: functional; parameters: scale not given: the % may be the effect or the level left
Method in brief: (§1)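 Cells from ATCC, passaged six times, grown in DMEM with 10% FBS and penicillin/streptomycin at 37 °C under 5% CO2. Seeded at 2500 cells/well, cultured overnight, treated 48 h, viability read by CCK-8. Run in triplicate; values are the mean of three experiments.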

[2] = molecular target: T1, NEDD8-activating enzyme E1 regulatory subunit (Homo sapiens) (UniProt Q13564); test: Inhibition of NAE (unknown origin)-mediated neddylation assessed as suppression of cullin1-Nedd8 adduct formation at 25 uM preincubated for 10 mins followed by ATP addition and measured after 30 mins by immunoblot analysis relative to control; conditions: time 40.0 min
T1 sequence (whole entry): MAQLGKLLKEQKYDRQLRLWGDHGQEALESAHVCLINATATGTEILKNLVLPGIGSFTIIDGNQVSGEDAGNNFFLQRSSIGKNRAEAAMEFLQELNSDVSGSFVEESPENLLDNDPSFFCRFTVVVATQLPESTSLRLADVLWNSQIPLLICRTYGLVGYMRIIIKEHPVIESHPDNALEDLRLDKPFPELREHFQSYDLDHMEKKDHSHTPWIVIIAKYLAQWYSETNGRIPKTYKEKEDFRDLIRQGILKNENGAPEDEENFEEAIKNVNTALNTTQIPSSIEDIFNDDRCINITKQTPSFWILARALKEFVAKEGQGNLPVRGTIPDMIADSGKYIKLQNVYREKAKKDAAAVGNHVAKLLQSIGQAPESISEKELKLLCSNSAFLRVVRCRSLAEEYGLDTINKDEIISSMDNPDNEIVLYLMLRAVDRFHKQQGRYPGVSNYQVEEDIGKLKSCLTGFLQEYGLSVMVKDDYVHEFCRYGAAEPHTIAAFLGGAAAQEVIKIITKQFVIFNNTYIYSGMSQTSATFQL

[3] = molecular target: T2, NEDD8-activating enzyme E1 catalytic subunit (Homo sapiens, UniProt Q8TBC4); test: Inhibition of NAE (unknown origin)-mediated neddylation assessed as suppression of cullin1-Nedd8 adduct formation preincubated for 10 mins followed by ATP addition and measured after 30 mins by immunoblot analysis
T2 sequence (Q8TBC4 whole entry): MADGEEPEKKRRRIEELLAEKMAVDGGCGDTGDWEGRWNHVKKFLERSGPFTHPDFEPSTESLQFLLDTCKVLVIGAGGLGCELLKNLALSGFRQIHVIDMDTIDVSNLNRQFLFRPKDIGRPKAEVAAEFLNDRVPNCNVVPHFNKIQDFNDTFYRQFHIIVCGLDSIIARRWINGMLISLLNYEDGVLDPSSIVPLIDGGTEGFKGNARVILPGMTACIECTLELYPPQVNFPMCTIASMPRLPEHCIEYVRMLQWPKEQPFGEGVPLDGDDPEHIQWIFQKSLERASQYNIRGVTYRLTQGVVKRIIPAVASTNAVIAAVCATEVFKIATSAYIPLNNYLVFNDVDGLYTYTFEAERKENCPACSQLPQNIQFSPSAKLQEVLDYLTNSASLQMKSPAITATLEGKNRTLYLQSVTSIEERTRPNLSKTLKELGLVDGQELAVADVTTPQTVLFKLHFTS

[4] = test system: A549; test: Antiproliferative activity against human A549 cells incubated for 48 hrs by CCK-8 assay; type: functional, cell-based; conditions: A549, 48 h; method in brief: as §1
[5] = Cytotoxicity against human […] cells incubated for 48 hrs by CCK-8 assay; type: cell-based; method in brief: as §1
[6] = test system: BEAS-2B; test: Cytotoxicity against human BEAS-2B cells incubated for 48 hrs by CCK-8 assay; type: cell-based; method in brief: as §1
[7] = test system: NCI-H1299; test: Antiproliferative activity against human H1299 cells incubated for 48 hrs by CCK-8 assay; type: functional, cell-based; conditions: NCI-H1299, 48 h; method in brief: as §1

| inhibition [2] | SMILES | Activity [1] | further results |
| --- | --- | --- | --- |
| 36.8% | CCOc1nc2cccc(C(=O)NC3CCCCC3)c2n1Cc1ccc(-c2ccccc2-c2nnn[nH]2)cc1 | 12.1% |  |
| 39.4% | CCOc1nc2cccc(C(=O)NCCc3ccccc3)c2n1Cc1ccc(-c2ccccc2-c2nnn[nH]2)cc1 | 43.8% |  |
| 39.7% | CCOc1nc2cccc(C(=O)NC3CCCC3)c2n1Cc1ccc(-c2ccccc2-c2nnn[nH]2)cc1 | 11.9% |  |
| 57.4% | CCOc1nc2cccc(C(=O)NCCc3ccccc3Cl)c2n1Cc1ccc(-c2ccccc2-c2nnn[nH]2)cc1 | 36.6% |  |
| 66.1% | CCOc1nc2cccc(C(=O)NCCc3ccc(Br)cc3)c2n1Cc1ccc(-c2ccccc2-c2nnn[nH]2)cc1 | 51.4% |  |
| 39.8% | CCOc1nc2cccc(C(=O)NOCc3ccccc3)c2n1Cc1ccc(-c2ccccc2-c2nnn[nH]2)cc1 | 24.3% |  |
| 60.9% | CCOc1nc2cccc(C(=O)Nc3ccc(S(N)(=O)=O)cc3)c2n1Cc1ccc(-c2ccccc2-c2nnn[nH]2)cc1 | 54.4% |  |
| 43.6% | CCOc1nc2cccc(C(=O)NCCc3cccc(OC)c3)c2n1Cc1ccc(-c2ccccc2-c2nnn[nH]2)cc1 | 57.7% |  |
| 28.6% | CCOc1nc2cccc(C(=O)N[C@H]3CC[C@H](C(=O)OC)CC3)c2n1Cc1ccc(-c2ccccc2-c2nnn[nH]2)cc1 | 9.2% |  |
| 27.9% | CCOc1nc2cccc(C(=O)NCCCOC)c2n1Cc1ccc(-c2ccccc2-c2nnn[nH]2)cc1 | 10.1% |  |
| 30.9% | CCOc1nc2cccc(C(=O)NC3CC3)c2n1Cc1ccc(-c2ccccc2-c2nnn[nH]2)cc1 | 11.3% |  |
| 34.9% | CCOc1nc2cccc(C(=O)Nc3ccc4c(c3)OCO4)c2n1Cc1ccc(-c2ccccc2-c2nnn[nH]2)cc1 | 16.7% |  |
| 74.7% | CCOc1nc2cccc(C(=O)NCCc3c[nH]c4ccccc34)c2n1Cc1ccc(-c2ccccc2-c2nnn[nH]2)cc1 | 71.6% | IC50 [3]: 9.94 µM; IC50 [4]: 19.1 µM; IC50 [5]: 44.7 µM; IC50 [6]: 37.9 µM; IC50 [7]: 18.2 µM |
| 38.1% | CCOc1nc2cccc(C(=O)NCc3ccc(F)cc3)c2n1Cc1ccc(-c2ccccc2-c2nnn[nH]2)cc1 | 35.4% |  |
| 34.6% | CCOc1nc2cccc(C(=O)Nc3ccccc3)c2n1Cc1ccc(-c2ccccc2-c2nnn[nH]2)cc1 | 13.1% |  |
| 32.6% | CCCC(=O)N(Cc1ccc(-c2ccccc2-c2nnn[nH]2)cc1)c1ccccc1C(=O)OC(C)OC(=O)OC1CCCCC1 (stereo not drawn) | 15.2% |  |
| 43.2% | CCOc1nc2ccc(C(=O)OC(C)OC(=O)OC3CCCCC3)cc2n1Cc1ccc(-c2ccccc2-c2nnn[nH]2)cc1 (stereo not drawn) | 56.9% |  |
| 18.9% | CCOc1nc2ccccc2n1Cc1ccc(-c2ccccc2-c2nn[nH]n2)cc1 | 9.5% |  |
| 35.7% | CCOc1nc2cccc(C(=O)NCCc3ccc4c(c3)OCO4)c2n1Cc1ccc(-c2ccccc2-c2nnn[nH]2)cc1 | 14.2% |  |
| 47.6% | CCOc1nc2cccc(C(=O)NCCc3ccc(Cl)cc3)c2n1Cc1ccc(-c2ccccc2-c2nnn[nH]2)cc1 | 36.2% |  |
| 87.8% | CCOc1nc2cccc(C(=O)OC(C)OC(=O)OC3CCCCC3)c2n1Cc1ccc(-c2ccccc2-c2nn[nH]n2)cc1 (stereo not drawn) [CANDESARTAN CILEXETIL] | 69.2% | IC50 [4]: 65.9 µM; IC50 [5]: 82.7 µM; IC50 [6]: 79.8 µM |
| 64.6% | CCOc1nc2cccc(C(=O)NCCCCc3ccccc3)c2n1Cc1ccc(-c2ccccc2-c2nnn[nH]2)cc1 | <20% |  |

| inhibition [2] | SMILES | Activity [1] | further results |
| --- | --- | --- | --- |
| 32.1% | CCOc1nc2cccc(C(=O)NCCc3ccc(C)cc3)c2n1Cc1ccc(-c2ccccc2-c2nnn[nH]2)cc1 | 15.7% |  |
| 45.3% | CCOc1nc2cccc(C(=O)Nc3ccc(F)cc3)c2n1Cc1ccc(-c2ccccc2-c2nnn[nH]2)cc1 | 66.3% |  |
| 82.9% | CCOc1nc2cccc(C(=O)NCCc3cc(Cl)ccc3Cl)c2n1Cc1ccc(-c2ccccc2-c2nnn[nH]2)cc1 | 77.6% | IC50 [3]: 6.67 µM; IC50 [4]: 39.3 µM; IC50 [5]: 64.9 µM; IC50 [6]: 80.8 µM; IC50 [7]: 36.7 µM |
| 86.7% | CCOc1nc2cccc(C(=O)NCCc3c(Cl)cccc3Cl)c2n1Cc1ccc(-c2ccccc2-c2nnn[nH]2)cc1 | 45.5% |  |
| 29.5% | CCOc1nc2cccc(C(=O)OC(C)OC(=O)OC3CCCCC3)c2n1Cc1ccc(-c2ccccc2)cc1 (stereo not drawn) | 34.2% |  |
| 29.4% | CCOc1nc2cccc(C(=O)NCCCNC3CCCCC3)c2n1Cc1ccc(-c2ccccc2-c2nnn[nH]2)cc1 | 11.2% |  |
| 90.5% | NS(=O)(=O)OC[C@@H]1C[C@@H](n2ccc3c(N[C@H]4CCc5ccccc54)ncnc32)C[C@@H]1O [PEVONEDISTAT] | 91.4% | IC50 [4]: 0.63 µM; IC50 [5]: 4.03 µM; IC50 [6]: 1.22 µM; IC50 [7]: 0.49 µM |
| 37.5% | CCOc1nc2cccc(C(=O)NCc3ccco3)c2n1Cc1ccc(-c2ccccc2-c2nnn[nH]2)cc1 | 18.9% |  |
| 35.8% | CCOc1nc2cccc(C(=O)NCCc3ccc(F)cc3F)c2n1Cc1ccc(-c2ccccc2-c2nnn[nH]2)cc1 | 12.5% |  |
| 34.2% | CCOc1nc2cccc(C(=O)OC(C)OC(=O)OC3CCCCC3)c2n1Cc1ccc(-c2ccccc2-c2noc(=O)[nH]2)cc1 (stereo not drawn) | 14.6% |  |
| 47.5% | CCOc1nc2cccc(C(=O)NCCc3ccc([N+](=O)[O-])cc3)c2n1Cc1ccc(-c2ccccc2-c2nnn[nH]2)cc1 | 53.5% |  |
| 41.2% | CCOc1nc2cccc(C(=O)OC(C)OC(=O)OC3CCCCC3)c2n1Cc1ccc(-c2ccccc2-c2nnnn2C)cc1 (stereo not drawn) | 16.8% |  |
| 29.5% | CCOc1nc2cccc(C(=O)NCCCN(C)C)c2n1Cc1ccc(-c2ccccc2-c2nnn[nH]2)cc1 | 9.8% |  |
| 39.8% | CCOc1nc2cccc(C(=O)Nc3ccncc3)c2n1Cc1ccc(-c2ccccc2-c2nnn[nH]2)cc1 | 39.5% |  |
| 46.5% | CCOC(=O)CNC(=O)c1cccc2nc(OCC)n(Cc3ccc(-c4ccccc4-c4nnn[nH]4)cc3)c12 | 32.7% |  |
| 25.8% | CCOc1nc2cccc(C(=O)Nc3ccc(OC)cc3)c2n1Cc1ccc(-c2ccccc2-c2nnn[nH]2)cc1 | 10.5% |  |
| 47.9% | CCOc1nc2cccc(C(=O)NCc3ccc4c(c3)OCO4)c2n1Cc1ccc(-c2ccccc2-c2nnn[nH]2)cc1 | 53.19% |  |
| 44.7% | CCOc1nc2cc(C(=O)OC(C)OC(=O)OC3CCCCC3)ccc2n1Cc1ccc(-c2ccccc2-c2nnn[nH]2)cc1 (stereo not drawn) | 33.3% |  |
| 32.6% | CCCNC(=O)c1cccc2nc(OCC)n(Cc3ccc(-c4ccccc4-c4nnn[nH]4)cc3)c12 | 12.5% |  |
| 48.9% | CCOc1nc2cccc(C(=O)NCc3ccccc3)c2n1Cc1ccc(-c2ccccc2-c2nnn[nH]2)cc1 | 54.5% |  |
| 35.7% | CCOc1nc2cccc(C(=O)NC(c3ccccc3)c3ccccc3)c2n1Cc1ccc(-c2ccccc2-c2nnn[nH]2)cc1 | 31.6% |  |
